Assay results published in ChEMBL document CHEMBL4665666, “Discovery and characterization of trypanocidal cysteine protease inhibitors from the 'malaria box'” (Eur J Med Chem, 2019).
Active and inactive are the calls of the source. The calls are words filed in the database; no cut-off is given here.

Columns and labels:
[1] = target: Cruzipain (Trypanosoma cruzi) (UniProt P25779); assay: Inhibition of recombinant Trypanosoma cruzi cruzain at 5 uM using Z-FR-AMC as substrate and measured at 12 sec interval for 5 mins without preincubation by fluorimetric analysis relative to control
In short: (§1)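 Recombinant rhodesain or cruzain (1 nM) in 0.1 M sodium acetate pH 5.5, 0.01% Triton X-100, 1 mM β-mercaptoethanol. Compound at a single concentration, either without or after 10 min enzyme pre-incubation. Inhibition is relative to DMSO, with E-64 as positive control. Done in duplicate (primary screen) or triplicate.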

[2] = target: Rhodesain (Trypanosoma brucei rhodesiense) (UniProt Q95PM0); assay: Inhibition of recombinant Trypanosoma brucei rhodesain expressed in Pichia pastoris at 5 uM using Z-FR-AMC as substrate and measured at 12 sec interval for 5 mins without preincubation by fluorimetric analysis relative to control; in short: as §1
[3] = target: Cruzipain (Trypanosoma cruzi) (UniProt P25779); assay: Inhibition of recombinant Trypanosoma cruzi cruzain at 5 uM using Z-FR-AMC as substrate preincubated for 10 mins followed by substrate addition and measured at 12 sec interval for 5 mins by fluorimetric analysis relative to control; conditions: time 15.0 min; in short: as §1
[4] = target: Cruzipain (Trypanosoma cruzi) (UniProt P25779); assay: Inhibition of recombinant Trypanosoma cruzi cruzain at 10 uM using Z-FR-AMC as substrate and measured at 12 sec interval for 5 mins without preincubation by fluorimetric analysis relative to control
In short: as §1, with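 “pre-incubation. Z-FR-AMC 2.5 µM, read at 340/440 nm every 12 s for 5 min.” for “pre-incubation.”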

cathepsin S [5] = target: T1, cathepsin S (Homo sapiens, UniProt P25774); assay: Inhibition of recombinant human cathepsin S expressed in Escherichia coli at 100 uM using Z-VVR-AMC as substrate and measured after 15 mins without preincubation by microplate reader based assay relative to control; conditions: probe Z-VVR-AMC
In short: (§2)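 Run with or without 5 min compound–enzyme pre-incubation. AMC fluorescence at 380/460 nm over 15 min. Inhibition relative to DMSO (2% final); E64 1 µM as positive control. Two independent experiments, each in triplicate.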

[6] = target: Cruzipain (Trypanosoma cruzi) (UniProt P25779); assay: Inhibition of recombinant Trypanosoma cruzi cruzain at 100 uM preincubated for 10 mins in presence of 0.1% Triton X-100 relative to control
In short: (§3)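 To test detergent sensitivity, cruzain was pre-incubated 10 min at room temperature with compound with no Triton X-100, 0.01% or 0.1% Triton X-100. Cleavage of Z-FR-AMC was then followed at pH 5.5 in acetate buffer. Percent inhibition was compared across detergent levels.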

[7] = target: Rhodesain (Trypanosoma brucei rhodesiense) (UniProt Q95PM0); assay: Inhibition of recombinant Trypanosoma brucei rhodesain expressed in Pichia pastoris at 10 uM using Z-FR-AMC as substrate and measured at 12 sec interval for 5 mins without preincubation by fluorimetric analysis relative to control
In short: as §1, with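 “pre-incubation. Z-FR-AMC 2.5 µM, read at 340/440 nm every 12 s for 5 min.” for “pre-incubation.”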

Cruzipain = Cruzipain (Trypanosoma cruzi, UniProt P25779); assay: Inhibition of recombinant Trypanosoma cruzi cruzain using Z-FR-AMC as substrate and measured at 12 sec interval for 5 mins without preincubation by fluorimetric analysis
In short: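 Cruzain (recombinant, 1 nM) in 0.1 M sodium acetate pH 5.5 with 0.01% Triton X-100 and 1 mM β-mercaptoethanol; Z-FR-AMC 2.5 µM, read at 340/440 nm every 12 s for 5 min, with or without 10 min enzyme–compound pre-incubation. […] For mechanism and Ki, 0.3–20.0 µM substrate and five inhibitor levels were used, with Lineweaver-Burk plots.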

[8] = target: Rhodesain (Trypanosoma brucei rhodesiense) (UniProt Q95PM0); assay: Inhibition of recombinant Trypanosoma brucei rhodesain expressed in Pichia pastoris at 5 uM using Z-FR-AMC as substrate preincubated for 10 mins followed by substrate addition and measured at 12 sec interval for 5 mins by fluorimetric analysis relative to control; conditions: time 15.0 min; in short: as §1
Trypanosoma cruzi = assay: Trypanocidal activity against Trypanosoma cruzi Y strain trypomastigotes infected in C57BL/6 mouse peritoneal macrophage assessed as reduction in number of trypomastigotes release at 50 uM and measured after day 3 to day 11 post-infection by Neubauer chamber method; type: functional, organism-based; conditions: time 11.0 day
In short: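 Thioglycolate-elicited peritoneal macrophages from female C57BL/6 mice, 2 × 10^5/well, infected 2 h at 37°C with Y strain trypomastigotes at 5:1 (parasite:cell) and washed. They were then held with compound (3.125–50 µM) or IFN-γ 100 ng/mL. Trypomastigotes released into the supernatant were counted in a Neubauer chamber at several days after infection. Three independent experiments, each in triplicate.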

[9] = system: Trypanosoma brucei rhodesiense; assay: Trypanocidal activity against Trypanosoma brucei rhodesiense STI B900 assessed as reduction in parasite viability; type: functional, organism-based
cathepsin B = cathepsin B (Rattus norvegicus, UniProt P00787); assay: Inhibition of rat cathepsin B at 100 uM using Z-FR-AMC as substrate measured after 15 mins without preincubation by microplate reader based assay relative to control; conditions: probe Z-FR-AMC
In short: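 Rat cathepsin B (20 nM) at 25°C in 100 mM sodium phosphate, 100 mM NaCl, 1 mM EDTA, 1 mM DTT, 0.01% CHAPS. Compound pre-incubated 0 or 5 min with enzyme; Z-FR-AMC 50 µM, ex 380/em 440 nm, monitored 15 min. Inhibition is versus 2% DMSO, with 1 µM E64 control. Two independent experiments in triplicate.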

[10] = target: Rhodesain (Trypanosoma brucei rhodesiense) (UniProt Q95PM0); assay: Inhibition of recombinant Trypanosoma brucei rhodesain expressed in Pichia pastoris at 300 uM using Z-FR-AMC as substrate and measured at 12 sec interval for 5 mins without preincubation by fluorimetric analysis relative to control
In short: (§4)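 Run with no pre-incubation or with 10 min enzyme-compound pre-incubation. Fluorescence read at 340/440 nm. Concentration was set by solubility under assay conditions. Inhibition is against DMSO, with E-64 as positive control; triplicate.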

[11] = target: Cruzipain (Trypanosoma cruzi) (UniProt P25779); assay: Inhibition of recombinant Trypanosoma cruzi cruzain at 100 uM preincubated for 10 mins in absence of Triton X-100 relative to control; in short: as §3
cathepsin S [12] = target: T1, cathepsin S; assay: Inhibition of recombinant human cathepsin S expressed in Escherichia coli at 100 uM using Z-VVR-AMC as substrate preincubated for 10 mins followed by substrate addition and measured after 15 mins by microplate reader based assay relative to control; conditions: probe Z-VVR-AMC, in the assay text read “preincubated for 5 mins” for “preincubated for 10 mins”, time 20 min; in short: as §2
[13] = target: Cruzipain (Trypanosoma cruzi) (UniProt P25779); assay: Inhibition of recombinant Trypanosoma cruzi cruzain at 100 uM preincubated with enzyme for 5 mins followed by substrate addition in absence of BSA relative to control
In short: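 For BSA sensitivity, compound was held 5 min with BSA (2 mg/mL in 0.001% Triton X-100), then 5 min with 1 nM cruzain, before substrate was added and activity monitored. Parallel runs omitted BSA under otherwise identical conditions.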

[14] = target: Rhodesain (Trypanosoma brucei rhodesiense) (UniProt Q95PM0); assay: Inhibition of recombinant Trypanosoma brucei rhodesain expressed in Pichia pastoris at 10 uM using Z-FR-AMC as substrate preincubated for 10 mins followed by substrate addition and measured at 12 sec interval for 5 mins by fluorimetric analysis relative to control; conditions: time 15.0 min
In short: as §1, with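 “pre-incubation. Z-FR-AMC 2.5 µM, read at 340/440 nm every 12 s for 5 min.” for “pre-incubation.”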

[15] = target: Rhodesain (Trypanosoma brucei rhodesiense) (UniProt Q95PM0); assay: Inhibition of recombinant Trypanosoma brucei rhodesain expressed in Pichia pastoris at 300 uM using Z-FR-AMC as substrate preincubated for 10 mins followed by substrate addition and measured at 12 sec interval for 5 mins by fluorimetric analysis relative to control; conditions: time 15.0 min; in short: as §4

Chain of Rhodesain (Trypanosoma brucei rhodesiense) (Q95PM0 1-450): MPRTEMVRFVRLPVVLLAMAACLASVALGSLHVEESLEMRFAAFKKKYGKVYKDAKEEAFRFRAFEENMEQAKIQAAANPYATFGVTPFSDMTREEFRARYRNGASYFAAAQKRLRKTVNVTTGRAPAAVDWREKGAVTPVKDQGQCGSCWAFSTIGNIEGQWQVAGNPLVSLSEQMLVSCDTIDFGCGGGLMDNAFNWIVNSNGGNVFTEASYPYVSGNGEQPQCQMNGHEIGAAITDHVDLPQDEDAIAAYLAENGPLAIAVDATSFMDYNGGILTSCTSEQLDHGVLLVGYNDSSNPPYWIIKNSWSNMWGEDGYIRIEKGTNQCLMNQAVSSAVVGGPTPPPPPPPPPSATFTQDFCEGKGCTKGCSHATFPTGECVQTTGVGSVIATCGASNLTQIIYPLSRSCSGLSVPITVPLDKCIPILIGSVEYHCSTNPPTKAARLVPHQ
T1 sequence (P25774 whole entry): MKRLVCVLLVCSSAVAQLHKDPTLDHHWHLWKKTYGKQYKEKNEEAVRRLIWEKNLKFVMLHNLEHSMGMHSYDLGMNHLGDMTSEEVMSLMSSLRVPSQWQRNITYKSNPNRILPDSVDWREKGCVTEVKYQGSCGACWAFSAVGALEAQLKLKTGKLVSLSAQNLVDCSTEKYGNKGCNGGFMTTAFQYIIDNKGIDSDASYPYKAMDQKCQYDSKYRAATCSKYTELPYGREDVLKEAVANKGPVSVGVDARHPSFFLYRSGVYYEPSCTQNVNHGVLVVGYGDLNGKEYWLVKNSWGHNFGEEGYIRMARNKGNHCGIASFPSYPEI
Chain of Cruzipain (Trypanosoma cruzi) (P25779 123-467 limits assumed): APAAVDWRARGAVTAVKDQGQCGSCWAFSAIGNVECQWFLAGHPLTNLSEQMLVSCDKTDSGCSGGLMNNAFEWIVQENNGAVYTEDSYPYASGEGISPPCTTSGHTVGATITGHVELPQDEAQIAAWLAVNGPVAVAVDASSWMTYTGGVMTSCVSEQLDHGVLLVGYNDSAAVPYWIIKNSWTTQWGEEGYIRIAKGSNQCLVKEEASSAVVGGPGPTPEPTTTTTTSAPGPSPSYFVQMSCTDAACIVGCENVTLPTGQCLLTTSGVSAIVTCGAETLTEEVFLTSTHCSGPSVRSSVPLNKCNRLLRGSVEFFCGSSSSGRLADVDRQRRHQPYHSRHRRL
Chain of cathepsin B (P00787 whole entry): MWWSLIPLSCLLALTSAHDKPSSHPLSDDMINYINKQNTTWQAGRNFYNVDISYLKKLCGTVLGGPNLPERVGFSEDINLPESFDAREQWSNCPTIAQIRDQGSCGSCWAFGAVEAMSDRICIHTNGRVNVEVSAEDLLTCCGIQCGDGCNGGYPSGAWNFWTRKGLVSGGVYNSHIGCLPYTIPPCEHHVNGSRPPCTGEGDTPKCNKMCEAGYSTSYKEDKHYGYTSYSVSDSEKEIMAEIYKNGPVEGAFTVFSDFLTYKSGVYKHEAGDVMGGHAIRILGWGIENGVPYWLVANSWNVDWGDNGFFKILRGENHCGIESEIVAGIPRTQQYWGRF
Chain of Cruzipain (P25779 whole entry): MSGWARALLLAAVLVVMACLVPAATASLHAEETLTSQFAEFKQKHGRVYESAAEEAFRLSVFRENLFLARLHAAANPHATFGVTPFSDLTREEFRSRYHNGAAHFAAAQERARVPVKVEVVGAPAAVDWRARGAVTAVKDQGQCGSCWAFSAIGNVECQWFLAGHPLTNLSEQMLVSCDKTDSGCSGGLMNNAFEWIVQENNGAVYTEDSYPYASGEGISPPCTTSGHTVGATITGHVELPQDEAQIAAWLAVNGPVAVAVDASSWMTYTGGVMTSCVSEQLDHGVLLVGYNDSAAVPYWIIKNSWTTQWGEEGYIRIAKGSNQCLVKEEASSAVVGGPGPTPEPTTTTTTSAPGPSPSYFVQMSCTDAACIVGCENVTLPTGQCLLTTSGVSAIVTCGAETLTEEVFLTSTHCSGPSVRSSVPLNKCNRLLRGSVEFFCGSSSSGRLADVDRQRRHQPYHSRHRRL

Row | Compound | inhibition [1] | inhibition [2] | inhibition [3] | inhibition [4] | inhibition at 0.25 h, 100 µM (cathepsin S [5]) | inhibition [6] | inhibition [7] | IC50 (Cruzipain) | inhibition [8] | Activity (Trypanosoma cruzi) | IC50 [9] | inhibition at 0.25 h, 100 µM (cathepsin B) | inhibition [10] | inhibition [11] | inhibition at 0.25 h, 100 µM (cathepsin S [12]) | inhibition [13] | inhibition [14] | inhibition [15]
1 | Cl.Cl.Clc1cc(Br)ccc1-c1ccc(CNCC2CCNCC2)o1 | 29.1% | 31.3% | 56.7% | 25% | 27.1% | 76.7% | 10% | 26 µM | 49.6% | Active | 100 nM | 1.3% | 96% | 96.8% | 29.8% | 86.2% | 2% | 75%
2 | Cn1c(=O)n(C)c2cc(CNCCNc3ccnc4cc(Cl)ccc34)ccc21 | 64.9% | 47.7% | 79.7% | 13% | 4.7% | 56.4% | 10% | 145 µM | 81.4% | Active | 400 nM | 9.9% | 67% | 64.5% | 8.4% | 62.1% | 12% | 71%
